Reference: ChEMBL document CHEMBL1764956, “Inhibitory effects of Mannich bases of heterocyclic chalcones on NO production by activated RAW 264.7 macrophages and superoxide anion generation and elastase release by activated human neutrophils” (Bioorg Med Chem, 2011)

Tests used:
[1] = system: RAW264.7; assay: Cytotoxicity against mouse RAW264.7 cells assessed as cell viability after 4 hrs by MTT assay; type: cell-based; conditions: RAW264.7, 4 h
In short: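 RAW 264.7 macrophages (ATCC) grown in DMEM with 10% heat-inactivated FCS and penicillin/streptomycin at 37 °C, 5% CO2, in 96-well plates. Cells incubated with MTT (5 mg mL-1) for 4 h at 37 °C. Formazan dissolved in acid-SDS. Viability taken from mitochondria-dependent MTT reduction.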

[2] = system: RAW264.7; assay: Inhibition of LPS/IFNgamma-induced NO production in mouse RAW264.7 cells after 24 hrs by Griess reagent method; type: functional, cell-based; conditions: RAW264.7, 24 h
In short: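 RAW 264.7 cells grown to confluence in 96-well plates (~200,000 cells/well), then given fresh medium with LPS (1 µg mL-1) plus IFN-γ (50 U mL-1); compounds added together with stimulus. Nitrite in medium read at 24 h: Griess reagent (1% sulfanilamide, 0.1% naphthylenediamine, 5% phosphoric acid), OD550, against sodium nitrite standards made in medium. IC50 = 50% inhibition.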

[3] = system: Neutrophil; assay: Inhibition of FMLP/CB-stimulated superoxide anion generation in human neutrophils at 30 uM treated for 5 mins before FMLP and CB challenge for 10 mins and 3 mins respectively by spectrophotometer analysis relative to control; type: functional
In short: (§1)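 Human neutrophils in Ca2+-free HBSS pH 7.4 plus 0.5 mg/ml ferricytochrome c and 1 mM Ca2+. Equilibrated 37 °C 2 min, drug 5 min, cytochalasin B (1 µg/ml) 3 min, then 100 nM FMLP 10 min. SOD-inhibitable ferricytochrome c reduction followed at 550 nm with stirring. Mean ± S.E.M., n = 3–4; IC50 = 50% inhibition.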

[4] = system: Neutrophil; assay: Inhibition of FMLP/CB-stimulated elastase release in human neutrophils treated for 5 mins before FMLP/CB challenge using MeO-Suc-Ala-Ala-Pro-Val-p-nitroanilide as a substrate; type: functional, cell-based
In short: (§2)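 Human neutrophils (6×10^5/ml) with 100 µM MeO-Suc-Ala-Ala-Pro-Val-p-nitroanilide, equilibrated 37 °C 2 min, drug 5 min, then activated by 100 nM FMLP plus 0.5 µg/ml cytochalasin B. Absorbance at 405 nm monitored continuously. Expressed as % of release in drug-free FMLP/CB control. Mean ± S.E.M., n = 3–4; IC50 = 50% inhibition.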

[5] = system: Neutrophil; assay: Inhibition of FMLP/CB-stimulated superoxide anion generation in human neutrophils treated for 5 mins before FMLP and CB challenge for 10 mins and 3 mins respectively by spectrophotometer analysis; type: functional, cell-based; in short: as §1
[6] = system: Neutrophil; assay: Inhibition of FLMP-stimulated Ca2+ mobilization in human neutrophils assessed as time required to decrease half of Ca2+ at 10 uM treated for 5 mins before FLMP challenge by fluo-3 AM-based spectrofluorometry; type: functional, cell-based
In short: (§3)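 Human neutrophils (dextran sedimentation, Ficoll Hypaque, hypotonic erythrocyte lysis; >98% viable) loaded with 2 µM fluo-3 AM, 37 °C, 45 min, washed, 3×10^6 cells/ml in Ca2+-free HBSS. Stimulated with 0.1 µM FMLP with 1 mM Ca2+, 37 °C, stirring; ex 488/em 520 nm. [Ca2+]i = Kd[(F−Fmin)/(Fmax−F)], Fmax with 0.05% Triton X-100, Fmin with 20 mM EGTA. Mean ± SEM.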

[7] = system: Neutrophil; assay: Inhibition of FLMP-stimulated Ca2+ mobilization in human neutrophils assessed as maximum intracellular Ca2+ concentration at 10 uM treated for 5 mins before stimulation by fluo-3 AM-based spectrofluorometry; type: functional; in short: as §3
[8] = system: Neutrophil; assay: Inhibition of FMLP/CB-stimulated elastase release in human neutrophils at 30 uM treated for 5 mins before FMLP/CB challenge using MeO-Suc-Ala-Ala-Pro-Val-p-nitroanilide as a substrate relative to control; type: functional; in short: as §2

Structure (SMILES) | IC50 [2] | IC50 [4] | IC50 [5] | IC50 [1] | inhibition at 30 µM [3] | T1/2 [6] | Activity [7] | inhibition at 30 µM [8]
O=S(=O)(F)Cc1ccccc1 [PHENYLMETHYLSULFONYLFLUORIDE] | – | 95 µM | – | – | – | – | – | –
O=C(/C=C/c1ccccn1)c1ccc(O)c(CN2CCOCC2)c1 | 3410 nM | 20.9 µM | 15.2 µM | 6.56 µM | – | – | – | –
O=C(/C=C/c1ccncc1)c1ccc(O)c(CN2CCOCC2)c1 | 4140 nM | 13.7 µM | 8.85 µM | 111 µM | – | – | – | –
c1ccc2c(c1)[I+]c1ccccc1-2 [DIPHENYLENEIODONIUM] | – | – | 1.02 µM | – | – | – | – | –
COc1ccc(C(=O)/C=C/c2ccccn2)c(O)c1CN1CCOCC1 | 1730 nM | 0.95 µM | 0.68 µM | 10.8 µM | – | 8.43 s | 208.65 nM | –
COc1ccc(/C=C/C(=O)c2cccnc2)c(CN2CCCCC2)c1O | – | 20.1 µM | 13 µM | – | – | – | – | –
COc1ccc(/C=C/C(=O)c2ccco2)c(CN2CCCCC2)c1O | – | – | 4.18 µM | – | – | – | – | –
Cc1ccsc1/C=C/C(=O)c1cccc(O)c1CN1CCOCC1 | 3390 nM | 18.6 µM | 9.6 µM | 182 µM | – | – | – | –
O=C(/C=C/c1ccccc1)c1cccc(O)c1CN1CCOCC1 | 2300 nM | 5.19 µM | 2.81 µM | 9.95 µM | – | – | – | –
CCOc1cc(O)c(C(=O)/C=C/c2ccccc2)cc1CN1CCOCC1 | 290 nM | – | 3.35 µM | 1.6 µM | – | – | – | –
O=C(/C=C/c1ccccn1)c1ccc(O)c(CN2CCOCC2)c1O | 1730 nM | 21.2 µM | 12.6 µM | 11.4 µM | – | – | – | –
COc1ccccc1OC(=O)CNC(=O)Cc1ccc(C(=O)c2ccc(C)cc2)n1C [AMTOLMETIN GUACIL] | 51300 nM | – | – | – | – | – | – | –
CCOc1cc(O)c(C(=O)/C=C/c2sccc2C)cc1CN1CCOCC1 | 8130 nM | – | 19.9 µM | 2060 µM | – | – | – | –
COc1ccc(/C=C/C(=O)c2cccs2)c(CN2CCCCC2)c1O | – | – | 8.32 µM | – | – | – | – | –
O=C(/C=C/c1ccco1)c1cccc(O)c1CN1CCOCC1 | 2500 nM | – | 18.2 µM | 17.2 µM | – | – | – | 39.7%
O=C(/C=C/c1ccccn1)c1cc(CN2CCOCC2)c(O)c(CN2CCOCC2)c1 | 2520 nM | 18.9 µM | 14.8 µM | 190 µM | – | – | – | –
COc1ccc(/C=C/C(=O)c2ccc(C)cc2)c(CN2CCOCC2)c1O | – | 6.97 µM | 2.76 µM | – | – | – | – | –
O=C(/C=C/c1cccnc1)c1ccc(CN2CCOCC2)c(O)c1 | 230 nM | 6.66 µM | 5.96 µM | – | – | – | – | –
CCOc1cc(O)c(C(=O)/C=C/c2ccc(C)o2)cc1CN1CCOCC1 | 10500 nM | – | 19.9 µM | 91.3 µM | – | – | – | –
COc1cc(O)c(C(=O)/C=C/c2cccs2)cc1CN1CCOCC1 | 3610 nM | – | 10.2 µM | 148 µM | – | – | – | –
COc1cc(O)c(C(=O)/C=C/c2ccco2)cc1CN1CCOCC1 | 6060 nM | – | 15.8 µM | 1440 µM | – | – | – | 17.9%
CCOc1cc(O)c(C(=O)/C=C/c2cccnc2)cc1CN1CCOCC1 | 15400 nM | 3.48 µM | 2.42 µM | 4.46 µM | – | – | – | –
CCOc1cc(O)c(C(=O)/C=C/c2ccco2)cc1CN1CCOCC1 | 16500 nM | – | – | 16.9 µM | 39.9% | – | – | –
CC(C)Oc1cc(O)c(C(=O)/C=C/c2cccs2)cc1CN1CCOCC1 | 230 nM | – | 19.4 µM | 47.7 µM | – | – | – | –
O=C(/C=C/c1ccccn1)c1ccc(CN2CCOCC2)c(O)c1CN1CCOCC1 | 18 nM | 1.44 µM | 1.66 µM | 24.3 µM | – | – | – | –
O=C(/C=C/c1ccccc1)c1ccc(O)c(CN2CCOCC2)c1 | 15600 nM | – | 16.6 µM | 35 µM | – | – | – | 9.32%
O=C(/C=C/c1ccncc1)c1ccc(CN2CCOCC2)c(O)c1 | 55 nM | 2.28 µM | 1.6 µM | 110 µM | – | – | – | –
O=C(/C=C/c1cccs1)c1cccc(O)c1CN1CCOCC1 | 2490 nM | 24.3 µM | 10.5 µM | 12.7 µM | – | – | – | –

More lines, main results first:

IC50 [2] | IC50 [4] | IC50 [5] | Structure (SMILES) | IC50 [1] | inhibition at 30 µM [3] | T1/2 [6] | Activity [7] | inhibition at 30 µM [8]
930 nM | – | – | CC(C)=CCOc1ccc(C(=O)/C=C/c2sccc2C)c(O)c1CN1CCOCC1 | 11 µM | 21.5% | – | – | –
2210 nM | – | 3.39 µM | CC(C)Oc1ccc(C(=O)/C=C/c2cccs2)c(O)c1CN1CCOCC1 | 34 µM | – | – | – | –
15100 nM | 1.24 µM | 0.89 µM | CCOc1cc(O)c(C(=O)/C=C/c2ccccn2)cc1CN1CCOCC1 | 0.18 µM | – | – | – | –
200 nM | – | 2.86 µM | COc1cc(O)c(C(=O)/C=C/c2ccccc2)cc1CN1CCOCC1 | 0.19 µM | – | – | – | –
1390 nM | 18.2 µM | 16.4 µM | Cc1ccsc1/C=C/C(=O)c1ccc(O)c(CN2CCOCC2)c1 | – | – | – | – | –
160 nM | – | – | O=C(/C=C/c1ccco1)c1ccc(O)c(CN2CCOCC2)c1 | 10 µM | 27.4% | 28.1 s | 276.51 nM | –
11800 nM | 4.52 µM | 2.65 µM | COc1cc(O)c(C(=O)/C=C/c2cccnc2)cc1CN1CCOCC1 | 2810 µM | – | – | – | –
470 nM | – | 25.4 µM | O=C(/C=C/c1cccs1)c1ccc(O)c(CN2CCOCC2)c1 | 6830 µM | – | – | – | 19.3%
3350 nM | – | 5.77 µM | COc1ccc(/C=C/C(=O)c2cc(CN3CCOCC3)c(OC)cc2O)cc1 | 1860 µM | – | – | – | –
1280 nM | – | 25.6 µM | Cc1ccc(/C=C/C(=O)c2ccc(O)c(CN3CCOCC3)c2)o1 | 0.006 µM | – | – | – | –
– | 2.95 µM | 3.16 µM | COc1ccc(/C=C/C(=O)c2cccc(C)c2)c(CN2CCOCC2)c1O | – | – | – | – | –
820 nM | – | 23.5 µM | O=C(/C=C/c1cccnc1)c1ccc(O)c(CN2CCOCC2)c1 | 53.2 µM | – | – | – | 20.4%
720 nM | 2.47 µM | 2.63 µM | O=C(/C=C/c1ccccn1)c1ccc(CN2CCOCC2)c(O)c1 | 78 µM | – | – | – | –
440 nM | – | – | Cc1ccsc1/C=C/C(=O)c1cc(CN2CCOCC2)c(O)c(CN2CCOCC2)c1 | 56.9 µM | 33.8% | – | – | 15.4%
